Bioassay records (PubChem)
Runt-SMMHC FRET: inhibitors of human RUNX1 Runt domain binding to CBFb-SMMHC | Q01196+Q13951 | Cerulean-Runt/Venus-CBFb-SMMHC FRET ratio 530/480, 1 h | inhibition, % at 20 µM | 220,000 tested, 0.74% active | AID 1434;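 active = mean inhibition across duplicate retests at 20 µM reaching about 50%, limit read from the data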;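 note: inhibitors lower the FRET ratio by blocking Runt binding to CBFb-SMMHC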
VIM-2 inh: inhibitors of Pseudomonas aeruginosa VIM-2 metallo-beta-lactamase | purified VIM-2, nitrocefin hydrolysis, epi-absorbance fluorescence | inhibition, % at 5.6 µM | 290,000 tested, 0.89% active | AID 1527;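 active = inhibition above the mean of all tested compounds plus 3 SD, cutoff set per screening run, cut at about 7.5% in these data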;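 note: red hydrolysis product quenches plate fluorescence so inhibitors raise well fluorescence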
Runt-CBFb FRET: blocks binding of human RUNX1 Runt domain to CBFb; AID 1496; Cerulean-Runt/Venus-CBFb FRET ratio 530/480, 1 h; 220,000 tested, 0.46% active; Q01196+Q13951; inhibition, % at 20 µM;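 active = inhibition over about 50% at 20 µM in the single-dose screen, limit read from the data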
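Measured by: fluorescence energy transfer, 422 nm excitation, 530/480 nm emission; Assay system: Cerulean-Runt domain; Medium: Tris pH 7.5 buffer with BSA; Measure: loss of energy transfer signal; Controls: 5 µM unlabeled CBFb as full-inhibition high control; Incubation: protein complex preformed 1 h, compound exposure 1 h, room temperature, dark.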
RanGTP-Impb inh: inhibitors of RanGTP-importin-beta interaction, primary screen, biochemical, FRET, CFP-Ran, YFP-importin-beta, homogeneous | inhibition, % (no concentration beside the values) | AID 2216 | cell-free CFP-Ran/YFP-importin-beta FRET ratio | 300,000 tested, 1.1% active;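 active = more than half of the replicate wells show a fall in the fluorescence ratio signal beyond about 16%, limit read from the data, passing the limit was not always enough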
IMP-1 inhibitor: blocks Pseudomonas aeruginosa IMP-1 metallo-beta-lactamase; purified IMP-1, nitrocefin hydrolysis, epi-absorbance fluorescence; inhibition, % at 5.6 µM; 290,000 tested, 0.45% active;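 active = inhibition above the mean plus 3 SD of all compounds in the same screening run, cut at about 4.5% in these data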
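Test system: recombinant IMP-1 enzyme, purified / Medium: HEPES buffer pH 7.1 with ZnSO4 and Brij 35 / Doses: single dose, 5.6 µM / Times: 25 °C, 15 min preincubation, 25 min reaction / Detection: Epi-absorbance via hydrolysed-nitrocefin quenching of white-plate fluorescence, 480/530 nm, EDTA stop / Evaluation: percent inhibition from optical density relative to buffer-blank wells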
YIC counter: counter-screen for RanGTP-importin-beta inhibitors: YIC FRET probe; shares compounds with RanGTP-Impb inh; 1,000 tested, 40% active; IC50, µM; Purified YIC probe, intramolecular FRET ratio YFP/CFP;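 active = fitted half-maximal inhibitory concentration no more than tenfold above the top dose tested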
A number is an active result; i = inactive; ? = inconclusive; nt = no result given. An excerpt weighted towards active compounds, which were near 2.6% of everything screened.

SMILES	Runt-SMMHC FRET	VIM-2 inh	Runt-CBFb FRET	RanGTP-Impb inh	IMP-1 inhibitor	YIC counter
O=C(CSc1nnc(NC(=O)Cc2ccccc2)s1)NCc1ccco1	i	i	i	i	i	nt
Cc1ccc(-n2[nH]c(C)c(C=Nc3ccc4[nH]c(=O)[nH]c4c3)c2=O)cc1	i	i	i	i	i	nt
Cc1cc(C)c[n+](-c2nc3ccccc3nc2[N-]S(=O)(=O)c2ccc(Br)s2)c1	78	i	i	30	i	7.9
CC1CCN(C(=O)Cn2c(=O)oc3cc(S(=O)(=O)N4CCCCC4)ccc32)CC1	nt	i	nt	i	i	nt
CN(C)c1oc(-c2cccs2)nc1C#N	i	i	i	23.7	i	i
CCN1C(=O)/C(=C2\Sc3ccccc3N2CC)OC1=S	i	i	i	20.6	i	36.3
Cc1ccc(NC(=O)COC(=O)/C=C/c2c(C)nn(-c3ccc(F)cc3)c2Cl)cc1F	i	i	i	i	i	nt
CCn1c(O)c(C=Nc2ccccc2)sc1=S	68	i	i	37	i	17
Cc1cc(=O)oc2c(C)c(OCC(=O)NCCCN3CCCC3=O)ccc12	nt	i	nt	i	i	nt
COc1ccc(C(=O)Nc2nnc(SCC(=O)NC3CC3)s2)cc1	nt	i	nt	i	i	nt
Cc1sc2c(c1C)C(=O)NC(c1ccccc1F)N2 (stereo not given)	i	i	i	24	i	i
Cc1ccc2cc(C#N)c(N3CCCN(S(=O)(=O)c4ccc(F)cc4)CC3)nc2c1	i	i	i	18	i	25
COc1ccccc1CCNC(=O)c1nccnc1C(=O)O	nt	i	nt	i	i	nt
Cc1ccc(NC(=O)CCNS(=O)(=O)c2ccc(Br)s2)cc1	nt	i	nt	i	i	nt
S=C(Nc1ccc(-c2nc3ccccc3[nH]2)cc1)Nc1cccnc1	nt	i	nt	i	i	nt
CCCn1c(SCC(=O)Nc2ccc(NC(C)=O)cc2)nc2c1c(=O)n(C)c(=O)n2C	nt	i	nt	17	i	i
COc1cc(/C=N/NC(=O)c2cc(C)oc2C)ccc1O	i	i	i	24	i	i
CC1=NN(C(=O)c2ccccc2)C(O)(c2ccc(Br)cc2)C1 (stereo not given)	i	i	i	24	i	i
C=CCN1C(=O)/C(=C2/Sc3ccccc3N2CC)SC1=S	nt	i	nt	16.6	i	i
COc1ccc(-n2cnc3cc(NCc4cccs4)ccc32)cc1	i	i	i	19	i	i
O=C(Nc1ccc2c(c1)OCO2)c1ccc(S(=O)(=O)NCC2CCCO2)cc1 (stereo not given)	i	i	i	i	i	nt
NC(=S)Cc1nc(-c2ccc(Cl)cc2)cs1	i	i	i	18	i	i
O=C(CCCN1C(=O)C2CC=CCC2C1=O)Nc1ccccc1F (stereo not given)	nt	i	nt	i	i	nt
Cc1ccc(Oc2nc3ccccn3c(=O)c2/C=C(\C#N)C(=O)NC2CCS(=O)(=O)C2)c(C)c1 (stereo not given)	nt	i	nt	?	i	nt
COc1ccc(-c2nc3ccc(C(=O)NCCCN4CCOCC4)cc3nc2-c2ccc(OC)cc2)cc1	nt	i	nt	21	i	22
SMILES	Runt-SMMHC FRET	VIM-2 inh	Runt-CBFb FRET	RanGTP-Impb inh	IMP-1 inhibitor	YIC counter
O=C(NC1CC1)c1cc2c(s1)-c1ccccc1OC2	i	i	i	i	i	nt
CCCc1cc(C(=O)O)c2ccccc2n1	i	i	i	i	i	nt
CCCCN(C)C(=O)c1cccc(OC2CCN(CC(C)(C)C)CC2)c1	nt	i	nt	17	i	i
COc1ccc(-c2cc(C(=O)O)nc3ccc4ccccc4c23)cc1OC	i	i	i	18	i	i
COc1ccc2c(c1)O/C(=C\c1ccco1)C2=O	61.2	i	i	20.8	i	18.8
COCCn1c(SCC(=O)NCC2CCCO2)nc2c(c1=O)SCC2 (stereo not given)	nt	i	nt	i	i	nt
O=C(Nc1ccc(Cl)cc1)c1ccc(-n2cncn2)c([N+](=O)[O-])c1	i	i	i	i	i	nt
COc1ccc(C(CC(=O)NCc2ccccc2)C(C)C)cc1 (stereo not given)	i	i	i	i	i	nt
Cc1ccc(C2=CC(c3ccccc3)n3ncnc3N2)c(C)c1 (stereo not given)	nt	nt	nt	18.6	nt	i
COc1ccc(/C=C2\Oc3cc(OCC(N)=O)ccc3C2=O)cc1OC	nt	i	nt	i	i	nt
